Screens as filed in PubChem BioAssay.
Mdm2 MdmX PPI: disrupts the human Mdm2-MdmX interaction; O15151+Q00987; SaOS-2 split-luciferase Mdm2/MdmX complementation, luminescence; inhibition, % at 8 µM; hit rate 3% among 330,000; AID 485346;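 active = inhibition of at least 50% at 8 µM in the primary screen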
Target sequence (O15151 whole entry, looked up): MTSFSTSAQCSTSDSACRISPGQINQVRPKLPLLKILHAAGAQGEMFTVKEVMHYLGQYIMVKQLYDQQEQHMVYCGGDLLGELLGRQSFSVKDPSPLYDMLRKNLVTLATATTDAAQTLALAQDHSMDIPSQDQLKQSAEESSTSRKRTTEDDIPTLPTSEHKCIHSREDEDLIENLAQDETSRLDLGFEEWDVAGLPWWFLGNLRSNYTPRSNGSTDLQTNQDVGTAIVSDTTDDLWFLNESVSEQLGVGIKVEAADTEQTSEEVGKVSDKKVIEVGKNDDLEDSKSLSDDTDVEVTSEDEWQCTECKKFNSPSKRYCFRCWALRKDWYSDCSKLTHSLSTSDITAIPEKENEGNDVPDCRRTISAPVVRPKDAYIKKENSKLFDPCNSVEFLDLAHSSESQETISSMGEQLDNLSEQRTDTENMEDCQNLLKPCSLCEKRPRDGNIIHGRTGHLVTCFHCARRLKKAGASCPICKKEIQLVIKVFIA
Target sequence (Q00987 whole entry, looked up): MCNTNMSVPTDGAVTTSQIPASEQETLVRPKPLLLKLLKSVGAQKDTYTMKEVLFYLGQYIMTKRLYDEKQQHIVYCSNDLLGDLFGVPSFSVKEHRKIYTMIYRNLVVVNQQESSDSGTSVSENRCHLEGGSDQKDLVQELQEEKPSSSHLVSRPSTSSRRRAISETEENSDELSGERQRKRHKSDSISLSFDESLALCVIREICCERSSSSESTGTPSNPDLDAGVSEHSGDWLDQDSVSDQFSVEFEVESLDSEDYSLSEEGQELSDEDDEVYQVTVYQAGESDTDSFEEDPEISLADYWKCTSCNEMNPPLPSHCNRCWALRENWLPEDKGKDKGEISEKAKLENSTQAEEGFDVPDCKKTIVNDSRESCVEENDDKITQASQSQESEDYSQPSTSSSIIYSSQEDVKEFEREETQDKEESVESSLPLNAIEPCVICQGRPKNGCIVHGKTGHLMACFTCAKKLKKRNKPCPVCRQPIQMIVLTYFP
CHOP UPR activ: apoptotic UPR (CHOP) activation | CHO-CHOP luciferase reporter, luminescence; percent of tunicamycin response over DMSO baseline | activation, % at 10 µM | hit rate 0.34% among 330,000 | AID 449763;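 active = at 10 µM dose, activation of 40% or more, normalized to positive control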
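Evaluation: % reporter activation, DMSO baseline versus tunicamycin full activation; System: CHO-CHOP luciferase reporter cell line; Input: 500 cells/well; Incubation: 6 h compound treatment, 37 °C; Measured by: Steady-Glo luciferase luminescence; Dosing: one dose, 10 µM in 0.5% DMSO; Buffer or medium: F12 medium, 10% FBS; Benchmarks: positive tunicamycin 10 µg/mL, negative DMSO alone.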
Exocytosis inh: lytic granule exocytosis inhibition; inhibition, % at 10 µM; hit rate 0.66% among 360,000; TALL-104 LAMP-1 surface exposure, flow cytometry; cells stimulated with thapsigargin and PMA;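 active = inhibition above about 55%, limit read from the data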
ABHD5-PLIN5 inh: blocks binding of human ABHD5 to perilipin-5. Split G. princeps luciferase complementation, luminescence, 4 h. inhibition, % at 4 µM. hit rate 0.78% among 360,000;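 active = inhibition above the mean inhibition across every tested compound plus 3 SD, cut at about 22% in these data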
XBP1 UPR activ: adaptive UPR (XBP1) activation; CHO-XBP1 luciferase reporter, IRE1-XBP1 UPR activation, luminescence; percent of tunicamycin response, DMSO as zero; activation, % at 20 µM; hit rate 0.33% among 330,000;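 active = versus positive control, 20 µM dose yields 30% or more activation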
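Test system: CHO-XBP1 luciferase reporter cells | Buffer or medium: Serum-containing F12 medium, 10% FBS | Schedule: 6 h compound exposure at 37 °C, 5% CO2 | Detection: Steady-Glo luciferase glow luminescence, 10 min after reagent addition | Read-out basis: Activation, % of tunicamycin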
A number is an active result; i = inactive; nt = no result shown. The list is not random: actives were taken first. Their share in the collection is about 4%.

SMILES	Mdm2 MdmX PPI	CHOP UPR activ	Exocytosis inh	ABHD5-PLIN5 inh	XBP1 UPR activ
CCOC(=O)C1=C(Cc2ccc(OC)cc2)C(=O)c2ccccc2C1=O	nt	nt	105.2	i	nt
C=C(C)C(=O)Nc1cccc(C2=NOC3(C2)C[C@@H](C(N)=O)N(C(=O)c2cc([N+](=O)[O-])cc([N+](=O)[O-])c2)C3)c1 (some centres undefined)	i	i	63.6	i	i
COc1ccc(N2C(=O)CC(Sc3nc4ccccc4s3)C2=O)cc1 (centres undefined)	i	i	i	i	i
COc1ccc(C2=NN(CCC(=O)NC3CCC(C)CC3)C(=O)CC2)cc1 (centres undefined)	i	i	i	i	i
COc1ccc(-c2cc3c(=O)n(CC(=O)NCCCN4CCN(Cc5ccccc5)CC4)ncn3n2)cc1	i	i	i	i	i
CCCCCCC(=O)N(O)C1CC(=O)N(c2ccc(Br)cc2)C1=O (centres undefined)	i	i	102.9	i	i
C#CCCC/C(=C\C(=O)N(C)[C@H](C(=O)N(C)[C@H](C(=O)N(C)[C@H](C(=O)N(C)[C@H](C(N)=O)C(C)C)C(C)C)C(C)C)C(C)C)OC	i	i	i	i	i
CC(C)(C)N(Cc1ccccc1)C(=O)COC(=O)c1ccc(S(=O)(=O)N2CCOCC2)cc1	i	i	63	i	i
CCOC(=O)C1=C(O)c2ccccc2C(=O)/C1=C\c1ccc(CC)cc1	nt	nt	101.5	i	nt
COc1ccc(NC(=O)/C(C#N)=C/c2ccc[nH]2)c(OC)c1	i	i	i	i	i
Cc1cccc(NCCC(=O)c2ccc([N+](=O)[O-])cc2)c1C	i	i	107	i	i
Cc1ccc(NC2=CC(=O)C(=O)c3ccccc32)cc1	i	45	i	i	i
Oc1ccccc1-c1nc(NCCN2CCOCC2)c2ccccc2n1	i	i	i	22.3	i
Cc1ccc(NC(=O)Cn2c(O)c(N=NS(=O)(=O)c3ccc(C)cc3)c3ccccc32)cc1	i	i	56	i	i
CC(=O)N1CCN(S(=O)(=O)c2cccc(C(=O)OCC(=O)N(Cc3ccccc3)C(C)(C)C)c2)CC1	i	i	i	i	i
O=C(NCc1ccco1)C1CCCN(c2ncnc3c2nc2n3CCCCC2)C1 (centres undefined)	i	i	i	i	i
CC(=NNc1nc2ccccc2s1)c1ncccn1	nt	nt	102	i	nt
C[C@H](NC(=O)c1ccccc1Cl)C(=O)OCC(=O)NNC(=O)c1cccs1	i	i	i	i	i
CCN(CC)CCN1C(=O)C(=O)/C(=C(/O)c2ccc3c(c2)CC(C)O3)C1c1ccc(OC)cc1 (centres undefined)	i	i	92.1	i	i
CCOC(=O)c1c(C)nc(-c2ccccc2)nc1NC(=O)CC	i	i	i	i	i
COc1ccc(/C=N\NC(=O)c2cc(O)c(O)c(O)c2)cc1CN1CCN(c2ccc(F)cc2)CC1	nt	nt	i	22	nt
Cc1ccc(CNC(=O)C(Cc2ccccc2)NS(=O)(=O)c2ccc3c(c2)CCC(=O)N3)cc1 (centres undefined)	i	i	i	i	i
Cc1cc(=O)[nH]c(NN=Cc2c(Cl)cccc2Cl)n1	nt	nt	i	i	nt
Cc1ccc(NC2=C(Cl)C(=O)c3ccccc3C2=O)cc1	nt	nt	74	i	nt
O=c1c2ccccc2nc(/C=C/c2c[nH]c3ccccc23)n1-c1ccc([N+](=O)[O-])cc1	i	i	i	i	i
SMILES	Mdm2 MdmX PPI	CHOP UPR activ	Exocytosis inh	ABHD5-PLIN5 inh	XBP1 UPR activ
O=C1NN(c2ccccc2)C(=O)/C1=C/c1cccs1	i	i	nt	nt	31
COc1ccc(CNc2nc3ccccc3n2CCN2CCCCC2)c(OC)c1	i	i	i	i	i
CC1CCc2c(sc(Nc3nc4c(F)cccc4s3)c2C(N)=O)C1 (centres undefined)	i	i	84.8	i	i
CCCc1cc(=O)n(-c2nc3ccccc3s2)[nH]1	i	i	i	i	i
COc1ccc(C(CNC(=O)c2ccc(NS(=O)(=O)c3ccc(F)cc3)cc2)N2CCOCC2)cc1 (centres undefined)	i	i	i	i	i
COc1cc(OC)c(C2Nc3cccc4cccc(c34)N2)c(OC)c1	i	i	76	i	i
O=S(=O)(Nc1ccccn1)c1cccs1	i	i	i	i	i
O=S(=O)(c1cccc(C(F)(F)F)c1)N(CCCN1CCOCC1)Cc1cccs1	i	i	i	i	i
O=C1NC(=S)S/C1=C/c1ccc(OC(=O)c2ccco2)cc1	i	i	79	i	i
CC1(Br)C(Sc2ccccc2[N+](=O)[O-])=Nc2ccccc21 (centres undefined)	nt	nt	72	i	nt
COc1ccc(OC(=O)Cc2cccc3ccccc23)cc1	nt	nt	i	i	nt
CC(C)NC(=O)c1cc2cc(Br)ccc2oc1=O	i	i	i	i	i
Cn1cc(CN2CCC(C(=O)Nc3cccc(-c4cccc(F)c4)c3)CC2)cn1	i	i	i	i	i
COc1ccc(F)cc1-c1cc(C(=O)Nc2ccc(C)c(NS(C)(=O)=O)c2)[nH]n1	nt	nt	i	i	nt
CCOC(=O)N1CCC(=NNc2nc3ccccc3s2)CC1	i	i	i	i	i
CCN(C(=O)CN1C(=O)S/C(=C\c2ccc(F)cc2)C1=O)C1CCS(=O)(=O)C1 (centres undefined)	i	i	i	22.6	i
COc1ccc(C(=O)Nc2ccc(C3(C#N)CCCC3)cc2)cc1	i	i	i	i	i
CC(C)C[C@H]1CNC(=S)N1C[C@H]1CCCN1C[C@H](Cc1ccc(O)cc1)N1C[C@H](CC(C)C)N(CCc2ccccc2)C1=S	nt	nt	i	22.8	nt
CC1(Cc2ccc(F)cc2)C(=O)Nc2c(Cl)ccc(Cl)c21 (centres undefined)	nt	nt	i	i	nt
CCc1c(C)[nH]n(-c2nc(-c3ccccc3)cs2)c1=O	i	i	i	i	i
CCOC(=O)c1c(C)n(C)c2ccc(OCC(O)CNC(CC)CO)cc12 (centres undefined)	i	i	i	i	i
Cc1ccc(C(CCN(Cc2ccccc2)C(=O)c2ccco2)c2ccco2)cc1 (centres undefined)	i	i	i	29	i
Clc1nccnc1-c1ccccc1	i	i	i	i	i
COc1ccc(CNc2nc(NCc3ccc(OC)c(OC)c3)n(C(=O)c3cccs3)n2)cc1OC	i	i	i	23	i
Cc1ccccc1-c1nc2ccccc2c(=O)n1/N=C/c1ccccc1[N+](=O)[O-]	i	i	67	i	i
CCN(CC)c1ccc(NC2=C(Cl)C(=O)c3ccccc3C2=O)cc1	nt	nt	67	i	nt
